In data set [1] the test system is Staphylococcus aureus. The data set can be described thus: Bacteriostatic activity against Staphylococcus aureus ATCC 25923 at MIC between 5 to 24 hrs. In kind it is functional, organism-based. In short, it runs like this:
(§1)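 Extracellular broth time- and concentration-kill test. The inoculum was ~10⁶ CFU/ml, exposed to a wide range of DCX concentrations, with CFU counted after 5 and 24 h. The read-out was Δlog CFU/ml versus time zero (mean ± SD, n = 3). A sigmoidal fit with slope 1 gave Emax and EC50. Cstatic was read by graphical interpolation as the concentration giving no change from the inoculum.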

A short description of data set [2]: Half-life in NMRI mouse at 120 mg/kg, sc. In kind it is ADME, organism-based. Further details: dose 120 mg/kg, route subcutaneous. To be noted: in vivo. In short, it runs like this:
(§2)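 Single subcutaneous DCX doses given to NMRI mice. Blood was collected into EDTA tubes, and plasma drug was assayed by microbiological bioassay with S. lutea ATCC 9391 (detection limit 1.5 mg/liter, linear to 100 mg/liter). Values came from noncompartmental analysis. Terminal half-life was fitted monoexponentially to the last four time points. AUC24 combined the trapezoidal rule over mean points with exact integration of the fitted curve extrapolated to 24 h.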

Data set [3] in a line: Ratio of fAUC (24 hrs) in NMRI mouse at 200 mg/kg administered every 4 hrs to MIC for Staphylococcus aureus E19977. In kind it is functional. In a few lines: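 Computed from modelled dosing regimens, not measured directly. Single subcutaneous doses were given to NMRI mice, and plasma was assayed by S. lutea bioassay. AUC24 came from noncompartmental analysis, with terminal exponential extrapolation to 24 h. The free fraction came from a square-root fit to ultrafiltration protein-binding data, with saturable binding included. MIC was by broth microdilution.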

A short description of data set [4]: Ratio of fCmax in NMRI mouse at 30 mg/kg administered every 2 hrs to MIC for Staphylococcus aureus E19977. In kind it is functional. In a few lines:
(§3)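 Free Cmax/MIC was modelled, not measured. Single-dose subcutaneous plasma curves from NMRI mice were projected to the multiple-dose regimens. Free fraction came from a square-root fit of unbound fraction versus total concentration. Binding was measured by ultrafiltration of mouse plasma spiked with 10–400 mg/liter and held 1 h at 37°C. MIC was for strain E19977.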

Data set [5] can be described thus: Ratio of fAUC (24 hrs) in NMRI mouse at 200 mg/kg administered every 6 hrs to MIC for Staphylococcus aureus E19977. In kind it is functional. In a few lines: (§4)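 Modeled free AUC over 24 h divided by the MIC, not measured directly. Single subcutaneous DCX doses were given to NMRI mice, and plasma was assayed by S. lutea bioassay. Noncompartmental analysis used trapezoidal mean points plus a fitted monoexponential extrapolated to 24 h. Free fraction came from a square-root fit to plasma ultrafiltration binding (10–400 mg/liter spike, 1 h, 37°C). The MIC was measured by broth microdilution at pH 7.4.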

Data set [6] in a line: Ratio of fCmax in NMRI mouse at 120 mg/kg administered every 3 hrs to MIC for Staphylococcus aureus E19977. In kind it is functional. In short, it runs like this: as §3
A short description of data set [7]: Ratio of fCmax in NMRI mouse at 240 mg/kg administered every 6 hrs to MIC for Staphylococcus aureus E19977. In kind it is functional. In short, it runs like this:
as §3

Data set [8] is described as follows: Ratio of fCmax in NMRI mouse at 400 mg/kg administered every 12 hrs to MIC for Staphylococcus aureus E19977. In kind it is functional. In a few lines: as §3
For the next data set, the species on record is Mus musculus. The data set can be described thus: Protein binding in NMRI mouse at 90 mg/l by ultrafiltration. In kind it is ADME, organism-based. The conditions noted are these: in vivo. In a few lines: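 Plasma binding was measured by ultrafiltration. EDTA blood from healthy mice, or from NMRI mice infected intraperitoneally for 6 h with E19977, was spiked with DCX at 10–400 mg/liter, with PBS controls. Samples were held 1 h at 37°C, then centrifuged through 30-kDa filters at 3,000 × g for 8 min at 37°C. Total and filtrate drug were measured by S. lutea bioassay.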

Data set [9] deals with Staphylococcus aureus. The data set can be described thus: Bactericidal activity against Staphylococcus aureus E19977 infected in human THP1 cells assessed as log reduction in bacterial count at 10 times MIC after 24 hrs by time-kill assay. In kind it is functional, THP-1. In a few lines: (§5)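 Intracellular model in THP-1 macrophages: opsonized S. aureus was added at 4 bacteria per macrophage for 45 min. Non-phagocytized bacteria were removed by washing and brief PBS incubation with gentamicin (50 mg/liter). Cells were then incubated up to 24 h with a wide range of extracellular dicloxacillin concentrations. Result is change in log₁₀ CFU per mg cell protein from time zero. n = 3.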

Data set [10] deals with Staphylococcus aureus. The experiment in a line: Antimicrobial activity against Staphylococcus aureus E19977 by broth microdilution method at pH 5.4. A general note: In broth dilution the organism is exposed to a series of concentrations in liquid medium.
A short description of data set [11]: Half-life in NMRI mouse at 300 mg/kg, sc. In kind it is ADME, organism-based. Further details: dose 300 mg/kg, route subcutaneous. To be noted: in vivo. In short, it runs like this: as §2
The subject of data set [12] is Staphylococcus aureus. The experiment in a line: Antimicrobial activity against Staphylococcus aureus E19977 after 24 hrs. In kind it is functional, organism-based. The conditions noted are these: E19977, 24 h. In a few lines:
as §1

A short description of data set [13]: fT>MIC in Staphylococcus aureus E19977 infected NMRI mouse at 30 mg/kg administered every 2 hrs. The format is functional. In a few lines:
(§6)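 Calculated percentage of 24 h at steady state that free plasma DCX exceeds the strain MIC (microdilution, pH 7.4). Concentrations were simulated from single subcutaneous dose plasma curves in NMRI mice (S. lutea bioassay), adjusted with a square-root model of concentration-dependent free fraction from ultrafiltration. The regimen was dosed subcutaneously in mice infected intraperitoneally with 10^7.4 CFU, and peritoneal CFU were read after 24 h of therapy.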

The test system of data set [14] is Staphylococcus aureus. The experiment in a line: Bactericidal activity against Staphylococcus aureus ATCC 25923 assessed as log change in bacterial count after 24 hrs. In kind it is functional. In short, it runs like this: as §1
In data set [15] the test system is Staphylococcus aureus. The experiment in a line: Bacteriostatic activity against Staphylococcus aureus ATCC 25923 infected in human THP-1 cells at 10 times MIC after 5 hrs. In kind it is functional, organism-based. In a few lines:
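Human THP-1 macrophages were infected with opsonized S. aureus at 4 bacteria per macrophage for 45 min. Non-phagocytized bacteria were removed by washing and a brief incubation in PBS with gentamicin 50 mg/liter. Cells were then incubated up to 24 h with DCX over a wide range of extracellular concentrations. The read-out was Δlog CFU per mg cell protein versus time zero (n = 3), with sigmoidal fitting and Cstatic by interpolation.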

Data set [16] is described as follows: Ratio of fAUC (24 hrs) in NMRI mouse at 80 mg/kg administered every 3 hrs to MIC for Staphylococcus aureus E19977.
Data set [17] can be described thus: Ratio of fAUC (24 hrs) in NMRI mouse at 400 mg/kg administered every 12 hrs to MIC for Staphylococcus aureus E19977. In kind it is functional. In a few lines:
as §4

For data set [18], the system named is Staphylococcus aureus. The experiment in a line: Antimicrobial activity against Staphylococcus aureus ATCC 25923 by broth microdilution method at pH 5.4.
Data set [19] deals with Staphylococcus aureus. The data set can be described thus: Bactericidal activity against Staphylococcus aureus ATCC 25923 assessed as log reduction in bacterial count at 10 times MIC after 24 hrs by time-kill assay. In kind it is functional. In short, it runs like this:
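Broth time-kill: MSSA at 10⁶ CFU/ml exposed to a wide range of dicloxacillin concentrations. CFU counted after 5 and 24 h and expressed as change in log₁₀ CFU/ml from time zero. Multiples refer to the MIC by CLSI microdilution at pH 7.4. n = 3.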

Data set [20] in a line: fT>MIC in Staphylococcus aureus E19977 infected NMRI mouse at 120 mg/kg administered every 24 hrs. The format is functional. In a few lines:
as §6

The test system of data set [21] is Staphylococcus aureus. The experiment in a line: Bactericidal activity against Staphylococcus aureus ATCC 25923 infected in human THP1 cells assessed as log reduction in bacterial count at 100 times MIC after 24 hrs by time-kill assay. The format is functional, THP-1. In short, it runs like this:
as §5

Data set [22] is described as follows: Ratio of fCmax in NMRI mouse at 120 mg/kg administered every 24 hrs to MIC for Staphylococcus aureus E19977. The format is functional. In a few lines:
as §3

In brackets after ≈: the same amount, converted by molar mass. Activity calls are given as the source filed them.

What is called half-life is the time needed for the level to fall by half in the phase considered. The MIC is the lowest concentration that inhibits growth of the organism. A higher MIC goes with a need for much substance. The term EC50 denotes the midpoint of the concentration-response curve. Read a high EC50 as weaker potency. Turning to `Cc1onc(-c2c(Cl)cccc2Cl)c1C(=O)N[C@@H]1C(=O)N2[C@@H]1SC(C)(C)[C@@H]2C(=O)O` [DICLOXACILLIN], the outcome in the data set with Staphylococcus aureus [1] and with Staphylococcus aureus [15] was Active. The half-life in [2] was found to be 22 min; in data set [11] it was 30 min. Moreover, the fAUC/MIC in data set [3] turned out to be 616.07 h; in data set [5], 411.61 h; in data set [16], 168.69 h; in data set [17], 644.84 h. In addition, the Ratio worked out at 6.27 in [4]; 61.6 in data set [6]; 136.18 in [7]; 291.53 in data set [8]; 61.6 in data set [22]. The compound further yielded an Activity in the data set listed under Mus musculus of 88.7%. Moreover, the FC was less than 1 with Staphylococcus aureus [9], 3 with Staphylococcus aureus [19] and less than 1 with Staphylococcus aureus [21]. Moreover, the minimal inhibitory concentration (MIC) came out at 0.125 µg/mL (≈ 0.266 µM) with Staphylococcus aureus [10] and 0.031 µg/mL (≈ 0.0659 µM) with Staphylococcus aureus [18]. In the data set on Staphylococcus aureus [12], this compound came in with an EC50 of 0.5 µg/mL (≈ 1.06 µM). Moreover, the “fT>MIC” value in [13] is 45.83%; in [20], 9.44%. For the same compound, the Emax in the data set on Staphylococcus aureus [14] is -3.19 deltalog10CFU/ml.

For the origin of these results see ChEMBL document CHEMBL1255483, “Intra- and extracellular activities of dicloxacillin against Staphylococcus aureus in vivo and in vitro” (Antimicrob Agents Chemother, 2010).
